Consider four molecules from publication PMC8995271 (Targeted Oncology, 2022).

Molecules are shown by their SMILES. “Also recorded” adds a separate entry of the source. Where two headings read alike, the source gives them in different places.

Data set [1] can be described thus: Phase Ib dose-limiting toxicities and MTD determination. It counts as in vivo, human.
Data set [2] can be described thus: Treatment-related adverse events. It is filed as in vivo, human.
For data set [3], the system named is advanced or metastatic solid tumors. As to the kind of experiment: Tumor response. It counts as in vivo, human.
The nature of data set [4]: Varlitinib plasma pharmacokinetics in patients, cycle 1. It counts as in vivo. As to conditions: human, oral, mean AUC0–24h, cohorts pooled. An outline of the steps:
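Blood samples taken in cycle 1 from patients on intermittent (4 days on/3 off) oral twice-daily varlitinib with weekly chemotherapy ± trastuzumab. Sampling was on cycle 1 day 5 at 0, 0.5, 1, 2, 5, 7 and 24 h after the varlitinib dose.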

Data set [5] in a line: Paclitaxel pharmacokinetics in patients, cycle 1 day 1 and day 8. To be noted: for AUC(0-t): human, plasma, mean AUC0–24h of paclitaxel, cycle 1 day 1. It is filed as in vivo, human.
For data set [6], the system named is HER1. As to conditions: read-out: half maximal inhibitory concentration for inhibiting the phosphorylation of HER1; ref [17], [23]–[26]; cited from earlier work.
Data set [7] deals with HER2. As to conditions: read-out: half maximal inhibitory concentration for inhibiting the phosphorylation of HER2; ref [17], [23]–[26]; cited from earlier work.
For data set [8], the system named is HER4. To be noted: read-out: half maximal inhibitory concentration for inhibiting the phosphorylation of HER4; ref [17], [23]–[26]; cited from earlier work.
For data set [9] the following is noted: cited from earlier work.
For data set [10] the following is noted: cited from earlier work. This is another data set of the same source.
The mark [11] stands for this setting: cohort A2: varlitinib 400 mg BD continuous + carboplatin + paclitaxel.
The mark [12] stands for this setting: cohort B (varlitinib + paclitaxel), n = 1.

In the case of `C[C@@H]1COC(Nc2ccc3ncnc(Nc4ccc(OCc5nccs5)c(Cl)c4)c3c2)=N1` [varlitinib], the results for the “DLT in cycle 1 (type = number of patients)” value in [1] (setting [11]), in data set [1] (cohort B2: varlitinib 400 mg BD intermittent + paclitaxel) and in data set [1] (cohort B3: varlitinib 300 mg BD continuous + paclitaxel) were “Febrile neutropenia = 3”, “Febrile neutropenia = 1; also recorded: G3 transaminitis =1” and “G3 diarrhea = 1”, respectively. Moreover, the “Number with DLTs” value in data set [1] (setting [11]) is reported as 3/5; in data set [1] (cohort A3: varlitinib 400 mg BD intermittent + carboplatin + paclitaxel), 2/4; in data set [1] (cohort A4: varlitinib 300 mg BD intermittent + carboplatin + paclitaxel), 2/6; in data set [1] (cohort B1: varlitinib 300 mg BD intermittent + weekly paclitaxel) it was 0/6; in data set [1] (cohort B2: varlitinib 400 mg BD intermittent + weekly paclitaxel), 2/4; in [1] (cohort B3: varlitinib 300 mg BD continuous + weekly paclitaxel) it was 4/6. In addition, the “DLT G3/4 neutropenia, patients” value is 33.3% in [1] (cohort A (varlitinib + carboplatin + paclitaxel), n = 6 of 18) and 18.8% in [1] (cohort B (varlitinib + paclitaxel), n = 3 of 16). The “DLT G3 diarrhea, patients” value in data set [1] (setting [12]) was 6.25%. Also, in data set [1] (setting [12]), the “DLT G3 transaminitis, patients” value came out at 6.25%. The “recommended phase II dose of varlitinib for the triplet combination” value in data set [1] (intermittently, with weekly paclitaxel and 3-weekly subcutaneous trastuzumab 600 mg) is listed as 300 mg. In addition, the “all grade pneumonitis rate” value in data set [2] is reported as 5.4%. The “patients with reduction in left ventricular ejection fraction or cardiomyopathy” value in [2] (all cohorts) is “None”. Also, the treatment-related mortality entry in data set [2] (all cohorts) is on record as “no treatment-related mortality”. Besides, the “any grade AE diarrhea” value in data set [2] (overall, all cohorts (n = 37)) is on record as 70.2%. In addition, the “any grade AE fatigue” value in [2] (overall, all cohorts (n = 37)) turned out to be 67.5%. Further, the “any grade AE neutropenia” value in data set [2] (overall, all cohorts (n = 37)) was found to be 45.9%. Further, in data set [2] (overall, all cohorts (n = 37)), the “grade 3 and above AE hyponatremia” value is recorded as 16.2%. Also, the “grade 3 and above AE hypophosphatemia” value in [2] (overall, all cohorts (n = 37)) came to 13.5%. In addition, the “grade 3 and above AE neutropenia” value in data set [2] (overall, all cohorts (n = 37)) was found to be 40.5%. In addition, the “median duration on study treatment” value in data set [3] (all patients, range 0.1–17.1 months) came out at 3.0 months; in [3] (patients who achieved a partial response, range 2.2–17.1 months) it was 5.0 months. The “median PFS” value in data set [3] (all patients, range 0.3–17.1 months) worked out at 3.7 months. Moreover, the overall response rate in data set [3] (entire cohort, 11/37) came to 29.7%. In addition, in data set [3] (excluding the two subjects with non-metastatic breast cancer, 10/30), the partial response rate stood at 33.3%. For the same molecule, the stable disease in data set [3] (excluding the two subjects with non-metastatic breast cancer, 13/30) amounted to 43.3%. The “stable disease as best response” value in [3] (patients evaluable for response, 13/31) came to 41.9%. Besides, the objective responses in data set [3] (varlitinib 300 mg continuous, 1/5 evaluable) amounted to 20%; in [3] (varlitinib 300 mg intermittent, 4/14 evaluable), 28.6%; in data set [3] (varlitinib 400 mg continuous, 2/5 evaluable), 40%; in data set [3] (varlitinib 400 mg intermittent, 3/6 evaluable), 50%; in data set [3] (varlitinib 500 mg continuous, 1/1 evaluable), 100%. Further, the area under the curve AUC(0-t) (usually exposure summed from dosing to a finite time, without extrapolation to infinity) is 44000 ng·h/mL in data set [4] (300-mg intermittent dosing) and 75600 ng·h/mL in data set [4] (400-mg intermittent dosing). For the same molecule, the “effect of varlitinib on the pharmacokinetics (Cmax, AUC) of paclitaxel” value in data set [5] (paclitaxel 80 mg/m^2 weekly) was “Varlitinib was well tolerated and did not significantly affect the pharmacokinetics of paclitaxel”. Besides, the IC50 in data set [6] is 7 nM; in data set [7], 2 nM; in [8] it was 4 nM. In addition, in data set [9] (monotherapy (ARRAY 543-103), continuous dose twice a day), the “maximum tolerated dose (MTD)” value is 500 mg. For the same molecule, the median half-life in data set [9] (reported in other studies) is 5 to 7 h. Moreover, the “febrile neutropenia, patients” value in [9] (varlitinib in combination with 3-weekly docetaxel, phase I study) is 7%.
Regarding `CS(=O)(=O)CCNCc1ccc(-c2ccc3ncnc(Nc4ccc(OCc5cccc(F)c5)c(Cl)c4)c3c2)o1` [lapatinib], the IC50 in data set [7] is […]. Also, the “grade 3 and 4 diarrhea rate” value in data set [10] (combination of lapatinib and capecitabine) was 12%; in data set [10] (combination of lapatinib and letrozole) it was 8%.
As for `CCOc1cc2ncc(C#N)c(Nc3ccc(OCc4ccccn4)c(Cl)c3)c2cc1NC(=O)/C=C/CN(C)C` [neratinib, reference compound], the results for the IC50 in [6], in [7] and in data set [8] were 12 nM, 39 nM and 19 nM, respectively.
For `CC(=O)O[C@H]1C(=O)[C@@]2(C)[C@H]([C@H](OC(=O)c3ccccc3)[C@]3(O)C[C@H](OC(=O)[C@H](O)[C@@H](NC(=O)c4ccccc4)c4ccccc4)C(C)=C1C3(C)C)[C@]1(OC(C)=O)CO[C@@H]1C[C@@H]2O` [paclitaxel, reference compound], the exposure AUC(0-t) in data set [5] (varlitinib 300-mg intermittent dosing cohorts (A4, B1, C1)) worked out at 5010 ± 1860 ng·h/mL; in data set [5] (varlitinib 400-mg intermittent dosing cohorts (A3, B2)), 6130 ± 2050 ng·h/mL.
